According to ChEMBL document CHEMBL4342502, “Synthesis and Antichlamydial Activity of Molecules Based on Dysregulators of Cylindrical Proteases” (J Med Chem, 2020):
The source made the active and inactive calls. The rule behind the calls is not given here.

Tests used:
Assay type in all cases: functional, organism-based
Chlamydia trachomatis = assay: Anti-chlamydial activity against Chlamydia trachomatis Serovar LGV-L2 infected in Hep2 cells assessed as inhibition of chlamydial inclusion at 50 ug/ml treated at 8 hrs post infection and measured at 24 hrs post-infection by immunofluorescence assay
In short: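 HEp-2 cells infected with C. trachomatis serovar L2. Compounds at 50 μg/mL added 8 hpi; inclusion number and size assessed by immunofluorescence at 24 hpi against untreated cells. Cell morphology and viability checked by phase-contrast microscopy.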

Staphylococcus aureus [1] = assay: Antibacterial activity against Staphylococcus aureus JE2 assessed as bacterial growth inhibition at 32 ug/ml measured after 16 hrs by broth microdilution method
In short: (§1)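 Broth microdilution in Mueller Hinton broth, triplicate. Direct colony suspension at 1.5 x 10^8 CFU/mL diluted to ~10^5 CFU/mL. Serial dilutions made from DMSO stocks at 1 mg/mL; vancomycin positive control, blank medium negative control. Incubated 16 h at optimum temperature. MIC is the lowest concentration without visible growth at 600 nm; mean of triplicate determinations.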

Staphylococcus aureus [2] = assay: Antibacterial activity against methicillin-resistant Staphylococcus aureus ATCC 43300 assessed as bacterial growth inhibition at 32 ug/ml measured after 16 hrs by broth microdilution method
Escherichia coli [3] = assay: Antibacterial activity against Escherichia coli ATCC 25922 assessed as bacterial growth inhibition at 32 ug/ml measured after 16 hrs by broth microdilution method
Escherichia coli [4] = assay: Antibacterial activity against Escherichia coli K12 assessed as bacterial growth inhibition at 32 ug/ml measured after 16 hrs by broth microdilution method; conditions: K-12; in short: as §1
Pseudomonas aeruginosa = assay: Antibacterial activity against Pseudomonas aeruginosa ATCC 27853 assessed as bacterial growth inhibition at 32 ug/ml measured after 16 hrs by broth microdilution method
Klebsiella pneumoniae = assay: Antibacterial activity against Klebsiella pneumoniae ATCC 700603 assessed as bacterial growth inhibition at 32 ug/ml measured after 16 hrs by broth microdilution method
Acinetobacter baumannii = assay: Antibacterial activity against Acinetobacter baumannii ATCC 19606 assessed as bacterial growth inhibition at 32 ug/ml measured after 16 hrs by broth microdilution method; conditions: ATCC 19606 = CIP 70.34 = JCM 6841
Candida albicans = assay: Antifungal activity against Candida albicans ATCC 90028 assessed as fungal growth inhibition at 32 ug/ml measured after 16 hrs by broth microdilution method
Cryptococcus neoformans = assay: Antifungal activity against Cryptococcus neoformans var. grubii H99 ATCC […] as fungal growth inhibition at 32 ug/ml measured after 16 hrs by broth microdilution method; conditions: var. grubii H99 ATCC 208821
Staphylococcus aureus [5] = assay: Antibacterial activity against Staphylococcus aureus JE2 assessed as bacterial death up to 256 ug/ml measured after 16 hrs by broth microdilution method; in short: as §1
Escherichia coli [6] = assay: Antibacterial activity against Escherichia coli K12 assessed as bacterial death up to 256 ug/ml measured after 16 hrs by broth microdilution method; conditions: K-12; in short: as §1

Row | Compound | inhibition (Chlamydia trachomatis) | inhibition (Staphylococcus aureus [1]) | inhibition (Staphylococcus aureus [2]) | inhibition (Escherichia coli [3]) | inhibition (Escherichia coli [4]) | inhibition (Pseudomonas aeruginosa) | inhibition (Klebsiella pneumoniae) | inhibition (Acinetobacter baumannii) | inhibition (Candida albicans) | inhibition (Cryptococcus neoformans) | Activity (Staphylococcus aureus [5]) | Activity (Escherichia coli [6])
1 | CC(C)(C(=O)NCCOc1ccccc1Cl)S(=O)(=O)c1ccc(C(F)(F)F)cc1 | Active | inactive | inactive | inactive | inactive | inactive | inactive | inactive | inactive | inactive | – | –
2 | NCCCc1ccccc1 | – | inactive | inactive | inactive | inactive | inactive | inactive | inactive | inactive | inactive | – | –
3 | CC(C)(C(=O)NCCOc1ccc(Cl)cc1)S(=O)(=O)c1ccc(C(F)(F)F)cc1 | inactive | inactive | inactive | inactive | inactive | inactive | inactive | inactive | inactive | inactive | – | –
4 | CC(C(=O)NCCCc1ccccc1)S(=O)(=O)c1ccc(C(F)(F)F)cn1 (stereo not given) | inactive | inactive | inactive | inactive | inactive | inactive | inactive | inactive | inactive | inactive | – | –
5 | NCCBr | – | inactive | inactive | inactive | inactive | inactive | inactive | inactive | inactive | inactive | inactive | inactive
6 | CC(C)(C(=O)NCCCc1ccccc1)S(=O)(=O)c1ccc(Cl)cn1 | Active | – | – | – | – | – | – | – | – | – | – | –
7 | CC(C)(C(=O)NCCOc1ccc(Cl)cc1)S(=O)(=O)c1ccccc1 | inactive | inactive | inactive | inactive | inactive | inactive | inactive | inactive | inactive | inactive | – | –
8 | CC(C)(C(=O)NCCSc1ccc(Cl)cc1)S(=O)(=O)c1ccc(C(F)(F)F)cc1 | Active | inactive | inactive | inactive | inactive | inactive | inactive | inactive | inactive | inactive | – | –
9 | Cc1ccc(C)c(N2CCN(C(=O)C(C)S(=O)(=O)c3ccc(C(F)(F)F)cn3)CC2)c1 (stereo not given) | inactive | inactive | inactive | inactive | inactive | inactive | inactive | inactive | inactive | inactive | – | –
10 | Cc1ccccc1N1CCN(C(=O)C(C)S(=O)(=O)c2ccc(C(F)(F)F)cn2)CC1 (stereo not given) | inactive | inactive | inactive | inactive | inactive | inactive | inactive | inactive | inactive | inactive | – | –
11 | CC(C)(C(=O)NCCCc1ccccc1)S(=O)(=O)c1ccccn1 | inactive | inactive | inactive | inactive | inactive | inactive | inactive | inactive | inactive | inactive | – | –
12 | CC(C(=O)N1CCN(c2ccc(Cl)c(Cl)c2)CC1)S(=O)(=O)c1ccc(C(F)(F)F)cn1 (stereo not given) | inactive | inactive | inactive | inactive | inactive | inactive | inactive | inactive | inactive | inactive | – | –
13 | CC(C)(C(=O)NCCOc1ccccc1)S(=O)(=O)c1ccccc1 | inactive | – | – | – | – | – | – | – | – | – | – | –
14 | CC(C)(C(=O)NCCSc1ccccc1Cl)S(=O)(=O)c1ccc(C(F)(F)F)cc1 | Active | inactive | inactive | inactive | inactive | inactive | inactive | inactive | inactive | inactive | – | –
15 | CC(C)(C(=O)NCCOc1ccc(Cl)cc1)S(=O)(=O)c1ccc(C(F)(F)F)cn1 | inactive | inactive | inactive | inactive | inactive | inactive | inactive | inactive | inactive | inactive | – | –
16 | CC(C)(C(=O)NCCOc1ccccc1Cl)S(=O)(=O)c1ccc(C(F)(F)F)cn1 | Active | inactive | inactive | inactive | inactive | inactive | inactive | inactive | inactive | inactive | inactive | inactive
17 | CC(C)(C(=O)N1CCN(Cc2ccc(F)cc2)CC1)S(=O)(=O)c1ccc(C(F)(F)F)cn1 | inactive | inactive | inactive | inactive | inactive | inactive | inactive | inactive | inactive | inactive | – | –
18 | CC(C)(C(=O)N1CCN(c2ccccc2)CC1)S(=O)(=O)c1ccc(C(F)(F)F)cn1 | inactive | inactive | inactive | inactive | inactive | inactive | inactive | inactive | inactive | inactive | – | –
19 | Cc1ccc(C)c(N2CCN(C(=O)C(C)(C)S(=O)(=O)c3ccc(C(F)(F)F)cn3)CC2)c1 | Active | inactive | inactive | inactive | inactive | inactive | inactive | inactive | inactive | inactive | – | –
20 | CC(C)(C(=O)N1CCN(c2ccccn2)CC1)S(=O)(=O)c1ccc(C(F)(F)F)cn1 | inactive | inactive | inactive | inactive | inactive | inactive | inactive | inactive | inactive | inactive | – | –
21 | COc1cccc(N2CCN(C(=O)C(C)(C)S(=O)(=O)c3ccc(C(F)(F)F)cn3)CC2)c1 | Active | inactive | inactive | inactive | inactive | inactive | inactive | inactive | inactive | inactive | – | –
22 | CC(C)(C(=O)NCCSc1ccccc1)S(=O)(=O)c1ccc(C(F)(F)F)cn1 | inactive | – | – | – | – | – | – | – | – | – | – | –
